Measured values as given in ChEMBL document CHEMBL2029317, “(Z)-2-(2-bromophenyl)-3-{[4-(1-methyl-piperazine)amino]phenyl}acrylonitrile (DG172): an orally bioavailable PPARβ/δ-selective ligand with inverse agonistic properties” (J Med Chem, 2012).
Active and inactive are the calls of the source. No cut-off for these calls is given here.

How the values were obtained:
[1] = target: T1, Peroxisome proliferator-activated receptor gamma (Homo sapiens) (UniProt P37231); assay: Displacement of fluormone Pan-PPAR Green from PPARgamma at 100 to 1000 nM after 60 mins by TR-FRET assay
T1 sequence (whole entry): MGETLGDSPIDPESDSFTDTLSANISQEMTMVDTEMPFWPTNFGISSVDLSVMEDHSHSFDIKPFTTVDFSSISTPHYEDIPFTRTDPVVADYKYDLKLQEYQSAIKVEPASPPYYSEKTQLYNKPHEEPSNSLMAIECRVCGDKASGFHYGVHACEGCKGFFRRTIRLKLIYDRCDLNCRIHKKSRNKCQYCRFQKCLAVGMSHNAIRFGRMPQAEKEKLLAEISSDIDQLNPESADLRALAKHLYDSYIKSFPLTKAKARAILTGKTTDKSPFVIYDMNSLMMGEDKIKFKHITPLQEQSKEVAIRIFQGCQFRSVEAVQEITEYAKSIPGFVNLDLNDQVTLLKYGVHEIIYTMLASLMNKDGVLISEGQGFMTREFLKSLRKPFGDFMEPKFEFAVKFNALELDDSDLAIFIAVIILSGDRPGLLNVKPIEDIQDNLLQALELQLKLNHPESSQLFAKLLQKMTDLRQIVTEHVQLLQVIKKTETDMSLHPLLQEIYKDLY

[2] = target: T2, Peroxisome proliferator-activated receptor delta (Mus musculus, UniProt P35396); assay: Displacement of fluormone Pan-PPAR Green from mouse recombinant GST-tagged PPARbeta/delta LBD after 60 mins by TR-FRET assay
T2 sequence (P35396 whole entry): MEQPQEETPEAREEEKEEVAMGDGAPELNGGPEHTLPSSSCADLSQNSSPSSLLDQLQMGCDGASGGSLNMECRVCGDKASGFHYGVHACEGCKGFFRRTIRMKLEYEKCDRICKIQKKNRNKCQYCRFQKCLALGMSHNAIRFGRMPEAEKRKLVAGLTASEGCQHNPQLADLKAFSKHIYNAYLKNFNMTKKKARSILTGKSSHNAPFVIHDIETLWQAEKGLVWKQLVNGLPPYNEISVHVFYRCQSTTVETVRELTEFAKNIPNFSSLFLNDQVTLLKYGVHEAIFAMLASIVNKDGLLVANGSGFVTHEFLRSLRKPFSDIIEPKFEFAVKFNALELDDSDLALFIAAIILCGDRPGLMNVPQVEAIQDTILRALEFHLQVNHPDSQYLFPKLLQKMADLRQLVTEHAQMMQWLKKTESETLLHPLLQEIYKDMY

[3] = target: T3, Peroxisome proliferator-activated receptor delta (Mus musculus) (UniProt P35396); assay: Inverse agonist activity at GST-tagged recombinant mouse PPARbeta/delta assessed as increase in corepressor peptide SMRT-ID2 interaction after 60 mins by TR-FRET assay; assay type: functional
T3 sequence (whole entry): T2 sequence (P35396 whole entry)
Summary of the method: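 LanthaScreen TR-FRET coregulator assay: recombinant GST-PPARβ/δ LBD, labelled by a terbium-coupled anti-GST antibody, was incubated with fluorescein-labelled SMRT-ID2 corepressor peptide and compound. Signal is the 520/495 nm emission ratio, as triplicate averages ± SD, with t test against untreated sample.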

[4] = Clearance in CD1 mouse at 1 mg/kg, iv; assay type: ADME, organism-based; parameters: dose 1 mg/kg, route intravenous; conditions: in vivo
Summary of the method: (§1)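 Male CD-1 mice dosed iv by tail vein (1 mg/kg) or po by gastric gavage (5 mg/kg). Vehicle was DMSO/Solutol HS 15/PBS pH 7.4 (5/5/90, v/v/v). Blood was taken at eight time points from 10 min to 12 h, by parallel sampling of three mice per point. Plasma was acetonitrile-precipitated and analysed by HPLC-MS/MS, and basic PK parameters were derived.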

[5] = target: T4, Peroxisome proliferator-activated receptor alpha (Mus musculus) (UniProt P23204); assay: Antagonist activity at PPARalpha in mouse NIH3T3 cells coexpressing LexA assessed as decrease in GW7647-induced transcriptional activation at 1 uM after 48 hrs by luciferase reporter gene assay relative to control; assay type: functional, cell-based
T4 sequence (whole entry): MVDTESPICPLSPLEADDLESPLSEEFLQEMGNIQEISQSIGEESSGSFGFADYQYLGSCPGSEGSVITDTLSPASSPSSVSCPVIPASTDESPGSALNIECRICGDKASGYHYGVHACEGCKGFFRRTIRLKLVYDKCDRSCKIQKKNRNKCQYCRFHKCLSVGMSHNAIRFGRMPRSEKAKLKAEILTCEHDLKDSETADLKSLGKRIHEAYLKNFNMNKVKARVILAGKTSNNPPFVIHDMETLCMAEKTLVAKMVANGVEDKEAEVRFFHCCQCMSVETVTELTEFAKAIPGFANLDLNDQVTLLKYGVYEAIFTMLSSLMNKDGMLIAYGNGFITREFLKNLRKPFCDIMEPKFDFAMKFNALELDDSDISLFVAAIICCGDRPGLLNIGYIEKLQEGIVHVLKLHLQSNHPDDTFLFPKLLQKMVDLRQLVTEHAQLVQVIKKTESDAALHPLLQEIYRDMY
Summary of the method: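 NIH3T3 cells were transfected with LexA-PPARα, -PPARβ/δ or -PPARγ fusion plasmids plus the 7L-TATAi luciferase reporter. From 4 h post-transfection, cells received inhibitory ligand (1 μM) for 48 h. Agonists followed: GW7647 300 nM (PPARα), L165,041 1 μM (PPARβ/δ) or GW1929 300 nM (PPARγ), or agonist solvent. Induction is luciferase activity with agonist relative to solvent; triplicates with t test.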

[6] = target: T3, Peroxisome proliferator-activated receptor delta (Mus musculus); assay: Displacement of fluormone Pan-PPAR Green from mouse recombinant GST-tagged PPARbeta/delta LBD at 1 uM after 60 mins by TR-FRET assay
Summary of the method: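 Competitive binding by LanthaScreen TR-FRET: recombinant GST-PPARβ/δ LBD, detected through a terbium-labelled anti-GST antibody, was incubated with Fluormone Pan-PPAR Green. Compound was tested at 1 μM. Read-out is the 520 nm/495 nm emission ratio after terbium excitation, as averages of triplicates ± SD.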

[7] = target: T5, Peroxisome proliferator-activated receptor alpha (Homo sapiens) (UniProt Q07869); assay: Displacement of fluormone Pan-PPAR Green from PPARalpha at 100 to 1000 nM after 60 mins by TR-FRET assay
T5 sequence (whole entry): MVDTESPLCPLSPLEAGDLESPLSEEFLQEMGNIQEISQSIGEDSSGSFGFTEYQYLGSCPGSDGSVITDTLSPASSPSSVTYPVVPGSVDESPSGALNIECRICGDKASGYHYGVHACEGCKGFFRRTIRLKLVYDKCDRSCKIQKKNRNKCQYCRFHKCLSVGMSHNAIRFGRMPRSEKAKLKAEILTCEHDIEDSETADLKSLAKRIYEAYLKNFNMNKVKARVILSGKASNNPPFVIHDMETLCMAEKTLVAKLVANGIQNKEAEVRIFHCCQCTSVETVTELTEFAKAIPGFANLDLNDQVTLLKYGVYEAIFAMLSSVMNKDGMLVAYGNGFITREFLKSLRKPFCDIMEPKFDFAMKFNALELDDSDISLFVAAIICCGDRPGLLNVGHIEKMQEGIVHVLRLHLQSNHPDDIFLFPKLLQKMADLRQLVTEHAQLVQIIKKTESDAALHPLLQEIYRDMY

[8] = Volume of distribution at steady state in CD1 mouse at 1 mg/kg, iv; assay type: ADME, organism-based; parameters: dose 1 mg/kg, route intravenous; conditions: in vivo, read-out: Vdss; summary of the method: as §1

Row | Activity [1] | IC50 [2] | Activity [3] | clearance [4] | Activity [5] | Activity [6] | Activity [7] | Vd [8] | SMILES
1 | inactive | 26.9 nM | Active | 121 mL/min/kg | inactive | Active | inactive | 12.5 L/kg | CN1CCN(c2ccc(/C=C(\C#N)c3ccccc3Br)cc2)CC1
2 | inactive | 180 nM | Active | 176 mL/min/kg | inactive | Active | inactive | 6.2 L/kg | CN(C)c1ccc(/C=C(\C#N)c2ccccc2Cl)cc1
